CYP2C9 inh = blocks human cytochrome P450 2C9 | actives 20% (n = 96,000) | inhibition, % at 5 µM | CYP2C9 Supersomes, luciferin-H conversion, luminescence | AID 777;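 active = blocking of liver enzyme CYP2C9 beyond about 50% at 5 µM, limit read from the data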
Cav3 T inh = human Cav3.2 channel inhibition, primary screen; Cav3.2-expressing cells, Fluo-4 calcium fluorescence FDSS; hits give low values; B-score at 10 µM; actives 4% (n = 100,000); O95180;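 active = single-dose well whose peak fluorescence ratio is a statistical outlier from its plate by either plate-standardised score or position-corrected B-score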
CYP2C19 act = increases human CYP2C19 enzyme activity; P33261; recombinant CYP2C19, luciferin-H EGE luminescence; hits give high values; 0 = fully inhibited enzyme, 1 = untreated enzyme; activation factor at 5 µM; 96,000 tested, under 10 active;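 active = activation factor of at least 2 at 5 µM in the primary screen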;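 note: 0 = wells with 2.5 mM tranylcypromine and 1 = vehicle-only wells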
CYP2C19 inh = blocks human cytochrome P450 2C19; P33261; CYP2C19 Supersomes, luciferin-H EGE luminescence, 30 min; inhibition, % at 5 µM; actives 21% (n = 96,000); AID 778;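 active = CYP2C19 inhibition above a set limit at 5 µM in the primary screen, cut at about 50% in these data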;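 note: plate controls were negative control wells for no effect and 2.5 mM tranylcypromine positive control for full effect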
Rev-RRE block = disrupts HIV-1 Rev binding to RRE RNA. actives 0.79% (n = 97,000). AID 704. P05866. inhibition, % at 8 µM. Rev peptide-RRE RNA binding, FRET;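 active = inhibition above the screen-wide mean plus 3 SD, cut at about 35% in these data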;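 note: 0% = median DMSO wells and 100% = median Neomycin B control wells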
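Test system: Cy5-tagged RRE RNA duplex with fluorescein-tagged Rev peptide | Read-out: % inhibition of FRET ratio versus controls | Probe or stimulus: Labelled Rev peptide | Incubation: 5 min RNA-compound premix plus 15 min binding step, 25 °C | Technique: FRET fluorescence readout | Benchmarks: DMSO low control, neomycin B high control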
CYP2C9 act = activators of human CYP2C9 | actives 1.4% (n = 96,000) | AID 1024 | recombinant CYP2C9, luciferin-H conversion, luminescence; hits give high values; factor 1 = untreated enzyme, 0 = blocked | activation factor at 5 µM;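 active = activation factor of 2 or more for CYP2C9 at a 5 µM dose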;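 note: 0 = sulfaphenazole-blocked wells and 1 = vehicle-only wells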
* marks the source's active call; other numbers are inactive results. Most compounds without a hit are left out; they make up all but 27% or so of the library.

`COC(=O)c1cc(C#N)c(Oc2ccccc2)nc1C` gave Cav3 T inh -0.57 and Rev-RRE block 5.
For Cc1onc(-c2ccccc2)c1C(=O)OCC(=O)Nc1ccc2c(c1)OCO2 the results were CYP2C9 inh 52*, Cav3 T inh -0.91, CYP2C19 act 0.5, CYP2C19 inh 54*, Rev-RRE block 3 and CYP2C9 act 0.5.
Screening COc1cc(CCC(=O)OCC(=O)Nc2nc(C)c(Cl)cc2Cl)cc(OC)c1OC returned CYP2C9 inh -13, Cav3 T inh 0.52, CYP2C19 act 0.8, CYP2C19 inh 20, Rev-RRE block 8 and CYP2C9 act 1.1.
Screening COc1ccc(CCN(C(=O)C(F)(F)F)C(C(=O)NC2CCCC2)c2cccs2)cc1 (stereo unspecified) returned CYP2C9 inh 77*, Cav3 T inh -3.3, CYP2C19 act 0.4, CYP2C19 inh 63*, Rev-RRE block 14 and CYP2C9 act 0.2.
`COc1cccc(-n2c(=O)[nH]cc(C(=O)Nc3ccc(NC(C)=O)cc3)c2=O)c1` gave CYP2C9 inh 5, Cav3 T inh -0.0086, CYP2C19 act 1, CYP2C19 inh 3, Rev-RRE block 0 and CYP2C9 act 0.9.
For COc1cccc(/C=N/NC(=O)CCc2ccccc2)c1 the results were CYP2C9 inh 5, Cav3 T inh -0.12, CYP2C19 act 0.4, CYP2C19 inh 60*, Rev-RRE block 0 and CYP2C9 act 0.9.
Screening Cc1cc(NC(=O)CSc2nc3ccccc3[nH]2)no1 returned CYP2C9 inh -3, Cav3 T inh -0.068, CYP2C19 act 0.8, CYP2C19 inh 18, Rev-RRE block 9 and CYP2C9 act 1.
CCCCN(C)C(=O)c1c[nH]c2ccc(S(=O)(=O)N3CCOCC3)cc2c1=O was read as Cav3 T inh 0.25.
`CCOC(=O)c1ccc(NC(=O)CC2Sc3ncnn3C2=O)cc1` (stereo unspecified) gave CYP2C9 inh 13, CYP2C19 act 1, CYP2C19 inh -4, Rev-RRE block 5 and CYP2C9 act 0.9.
`O=C(NCc1ccncc1)c1nnc(Cc2c(F)cccc2Cl)o1` gave CYP2C9 inh 83*, Cav3 T inh 0.41, CYP2C19 act 0.2, CYP2C19 inh 80*, Rev-RRE block 2 and CYP2C9 act 0.2.
For CCc1cc2c(=O)c(-c3cscn3)coc2c(CN(C)C)c1O the results were CYP2C9 inh -1, Cav3 T inh 0.35, CYP2C19 act 1, CYP2C19 inh 3, Rev-RRE block 10 and CYP2C9 act 1.
Screening Cc1ccc(S(=O)(=O)N2CCC(=O)N(CCOCc3ccc(Cl)cc3)CC2)cc1 returned Cav3 T inh -1.
`Cc1nn(-c2ccccc2)c(Cl)c1/C=C1\SC(=S)NC1=O` gave CYP2C9 inh 76*, Cav3 T inh -4.5*, CYP2C19 act 1, CYP2C19 inh 4, Rev-RRE block 2 and CYP2C9 act 0.2.
Screening O=C1CC(c2ccccc2)Cc2nc3nc(C(F)(F)F)nn3cc21 (stereo unspecified) returned CYP2C9 inh 62*, Cav3 T inh -0.13, CYP2C19 act 0.5, CYP2C19 inh 49, Rev-RRE block 15 and CYP2C9 act 0.4.
CCOC(=O)C1CCN(C(c2cccs2)c2sc3nc(C)nn3c2O)CC1 (stereo unspecified) was read as CYP2C9 inh -3, Cav3 T inh 0.87, CYP2C19 act 0.3, CYP2C19 inh 65* and CYP2C9 act 1.
`COc1cc(NC(=O)Cc2ccccc2OC)cc(OC)c1` gave CYP2C9 inh 30, Cav3 T inh 1, CYP2C19 act 0.5, CYP2C19 inh 51*, Rev-RRE block 2 and CYP2C9 act 0.7.
`CC(C)N(c1nnc(N)s1)C(C)C` gave Cav3 T inh -1 and Rev-RRE block 5.
Screening Cc1ccc(N2CC(C(=O)Nc3ccccn3)CC2=O)cc1 (stereo unspecified) returned CYP2C9 inh 24, Cav3 T inh -0.78, CYP2C19 act 0.8, CYP2C19 inh 25, Rev-RRE block 6 and CYP2C9 act 0.8.
For O=C(NCC1CCCO1)C12CN(Cc3ccccc3)CC1C(c1cccc([N+](=O)[O-])c1)=NO2 (stereo unspecified) the results were CYP2C9 inh 18, Cav3 T inh 0.42, CYP2C19 act 0.7, CYP2C19 inh 33, Rev-RRE block 4 and CYP2C9 act 0.8.
`Cn1c(-c2sc3ccccc3c2Cl)n[nH]c1=S` gave CYP2C9 inh 77*, Cav3 T inh 1.5, CYP2C19 act 0.5, CYP2C19 inh 52*, Rev-RRE block 2 and CYP2C9 act 0.2.
`Cc1cc(-c2ccco2)c(C#N)c2nc3ccccc3n12` gave CYP2C9 inh 5, Cav3 T inh -0.69, CYP2C19 act 1, CYP2C19 inh 4 and CYP2C9 act 1.
`COc1cc(C2NC(=O)NC(C)=C2C(=O)NCc2ccccc2)c(Cl)cc1O` (stereo unspecified) gave CYP2C9 inh 20, Cav3 T inh 1.6, CYP2C19 act 0.9, CYP2C19 inh 14, Rev-RRE block 9 and CYP2C9 act 0.8.
For CCN(C(=O)c1ccnc(C(C)(C)C)c1)c1ccccc1 the results were CYP2C9 inh 45, Cav3 T inh -0.88, CYP2C19 act 0.4, CYP2C19 inh 61*, Rev-RRE block 4 and CYP2C9 act 0.6.
Screening COCCn1nnnc1C(CC(C)C)N1CCN(c2cccc(OC)c2)CC1 (stereo unspecified) returned CYP2C9 inh 75*, Cav3 T inh -0.24, CYP2C19 act 0.2, CYP2C19 inh 81* and CYP2C9 act 0.2.
`Cn1c(=O)oc2cc(S(=O)(=O)NC3CCN(Cc4ccccc4)CC3)ccc21` gave Cav3 T inh 0.78 and Rev-RRE block 5.
For CCc1nnc(NC(=O)c2ccc3c(c2)C(=O)N(CC)C3=O)s1 the results were Cav3 T inh 1.1 and Rev-RRE block -2.
For Fc1ccccc1N1CCN(Cc2nc(-c3ccc(Cl)cc3Cl)no2)CC1 the results were CYP2C9 inh 61*, Cav3 T inh 0.13, CYP2C19 act 0.6, CYP2C19 inh 38, Rev-RRE block 13 and CYP2C9 act 0.4.
CCN(c1ccc(OC)cc1)S(=O)(=O)c1ccc2c(c1)CCN2C(=O)CCC(=O)O was read as CYP2C9 inh 70*, Cav3 T inh 1.4, CYP2C19 act 0.8, CYP2C19 inh 18, Rev-RRE block 3 and CYP2C9 act 0.3.

High-throughput results (PubChem)
